From ChEMBL document CHEMBL4765271, “Design, synthesis and biological evaluation of 2,3-dihydro-5,6-dimethoxy-1H-inden-1-one and piperazinium salt hybrid derivatives as hAChE and hBuChE enzyme inhibitors” (Eur J Med Chem, 2020)
pIC50: −log10 of the molar value.

Tests used:
[1] = target: T1, Acetylcholinesterase (Homo sapiens, UniProt P22303); assay: Inhibition of human erythrocyte AChE using acetylthiocholine as substrate measured after 5 mins by Ellman's method
[2] = species: Homo sapiens; assay: Selectivity ratio of IC50 for human erythrocyte AChE to IC50 for human plasma BuChE
How it was run: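 Ellman assay used cholinesterases from human blood. Inhibitor at five concentrations was pre-incubated 5 min at 37 °C in phosphate buffer pH 8 with DTNB (3.5 mM stock) and acetylthiocholine iodide substrate (7 mM stock). The reaction was started with enzyme and read as absorbance increase at 412 nm. Each run was done twice. The ratio is derived from the AChE and BuChE IC50 values.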

[3] = target: T2, Cholinesterase (Homo sapiens, UniProt P06276); assay: Inhibition of human plasma BuChE using butyrylthiocholine as substrate measured after 5 mins by Ellman's method
T2 sequence (P06276 whole entry): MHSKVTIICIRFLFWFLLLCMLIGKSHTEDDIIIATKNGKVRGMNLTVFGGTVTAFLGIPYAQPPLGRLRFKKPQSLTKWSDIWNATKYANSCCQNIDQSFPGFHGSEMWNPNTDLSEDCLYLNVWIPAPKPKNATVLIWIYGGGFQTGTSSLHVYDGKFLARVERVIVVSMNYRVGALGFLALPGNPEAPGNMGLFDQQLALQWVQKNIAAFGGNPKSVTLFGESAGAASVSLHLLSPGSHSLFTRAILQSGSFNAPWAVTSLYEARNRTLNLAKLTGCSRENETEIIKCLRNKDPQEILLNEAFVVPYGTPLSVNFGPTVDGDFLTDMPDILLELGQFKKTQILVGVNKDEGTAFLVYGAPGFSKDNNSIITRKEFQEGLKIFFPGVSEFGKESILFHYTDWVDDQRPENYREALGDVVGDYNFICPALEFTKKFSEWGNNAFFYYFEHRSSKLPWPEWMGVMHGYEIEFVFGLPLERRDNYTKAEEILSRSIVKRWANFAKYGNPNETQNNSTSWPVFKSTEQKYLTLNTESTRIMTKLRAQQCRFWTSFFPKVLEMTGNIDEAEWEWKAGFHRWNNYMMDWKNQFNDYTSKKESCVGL

[4] = target: T1, Acetylcholinesterase; assay: Inhibition of human erythrocyte AChE at 100 uM using acetylthiocholine as substrate measured after 5 mins by Ellman's method relative to control
How it was run: (§1)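 Ellman spectrophotometric assay using cholinesterases from human blood. The 1 ml medium held pH 8 phosphate buffer, DTNB (3.5 mM stock), thiocholine substrate (7 mM stock) and inhibitor. It was preincubated 5 min at 37 °C, then started by adding enzyme. Absorbance increase was read at 412 nm over 5 min intervals against control cuvettes. Each experiment was run twice.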

[5] = target: T2, Cholinesterase; assay: Inhibition of human plasma BuChE at 100 uM using butyrylthiocholine as substrate measured after 5 mins by Ellman's method relative to control; how it was run: as §1

T1 sequence (P22303 whole entry): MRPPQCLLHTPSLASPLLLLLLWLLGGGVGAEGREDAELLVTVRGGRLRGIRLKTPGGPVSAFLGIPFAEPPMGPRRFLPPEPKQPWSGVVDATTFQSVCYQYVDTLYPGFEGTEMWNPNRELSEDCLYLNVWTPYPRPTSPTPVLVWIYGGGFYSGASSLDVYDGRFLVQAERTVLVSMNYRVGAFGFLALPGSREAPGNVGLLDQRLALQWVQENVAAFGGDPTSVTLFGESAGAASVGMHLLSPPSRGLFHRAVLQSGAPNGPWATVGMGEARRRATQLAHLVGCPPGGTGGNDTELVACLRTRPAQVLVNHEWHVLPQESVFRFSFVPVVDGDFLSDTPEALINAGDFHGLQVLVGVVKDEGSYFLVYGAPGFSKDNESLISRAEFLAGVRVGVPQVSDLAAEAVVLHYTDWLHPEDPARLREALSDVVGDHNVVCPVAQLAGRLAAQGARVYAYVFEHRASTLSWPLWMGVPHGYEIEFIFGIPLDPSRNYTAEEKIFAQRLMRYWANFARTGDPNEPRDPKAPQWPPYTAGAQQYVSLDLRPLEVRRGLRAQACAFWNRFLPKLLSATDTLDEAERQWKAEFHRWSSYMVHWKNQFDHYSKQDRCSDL

Compound `CCCCCC[N+]1(C)CCN(c2ccc(/C=C3\Cc4cc(OC)c(OC)cc4C3=O)cc2)CC1` has a pIC50 [1] of 5.37, a Ratio IC50 [2] of 1.18 and a pIC50 [3] of 5.44.

Work on `COc1cc2c(cc1OC)C(=O)/C(=C/c1ccc(OCCBr)cc1)C2` yielded an inhibition [4] of 6.16% and an inhibition [5] of 5.16%.

In the case of `COc1cc2c(cc1OC)C(=O)/C(=C/c1ccc(N3CC[N+](C)(Cc4ccccc4Br)CC3)cc1)C2`, the pIC50 [1] was 6.27, the Ratio IC50 [2] was 0.38 and the pIC50 [3] was 5.85.

For `CCCC[N+]1(C)CCN(c2ccc(/C=C3\Cc4cc(OC)c(OC)cc4C3=O)cc2)CC1`, the pIC50 [1] was 6.27, the Ratio IC50 [2] was 0.02 and the pIC50 [3] was 4.67.

Compound `COc1cc2c(cc1OC)C(=O)/C(=C/c1ccc(N3CC[N+](C)(Cc4ccccc4Cl)CC3)cc1)C2` has a pIC50 [1] of 6.32, a Ratio IC50 [2] of 0.22 and a pIC50 [3] of 5.67.

`CCCCC[N+]1(C)CCN(c2ccc(/C=C3\Cc4cc(OC)c(OC)cc4C3=O)cc2)CC1` showed a pIC50 [1] of 6.27, a Ratio IC50 [2] of 0.17 and a pIC50 [3] of 5.49.

`COc1cc2c(cc1OC)C(=O)/C(=C/c1ccc(OCCCCBr)cc1)C2` gave an inhibition [4] of 27.8% and an inhibition [5] of 0%.

`COc1cc2c(cc1OC)C(=O)/C(=C/c1ccc(N3CC[N+](C)(Cc4ccccn4)CC3)cc1)C2` showed a pIC50 [1] of 6.42, a Ratio IC50 [2] of 0.12 and a pIC50 [3] of 5.49.
